Source: ChEMBL document CHEMBL1130424, “Stabilized analogs of thymopentin. 1. 4,5-Ketomethylene pseudopeptides” (J Med Chem, 1997)

Tests used:
CCRF-CEM [1] = test: Efficacy was measured as the percentage binding to CEM cells.; assay type: functional, Homo sapiens
Method in brief: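 CEM T-cells, subcultured in RPMI-1640 with 20% serum and stored frozen, were set at 5×10^6 cells/0.1 mL binding buffer (RPMI-1640 with bacitracin). Unlabeled competitor was added at 10^-6–10^-3 M, then [3H]thymopentin (37 Ci/mmol, 548 000 cpm). Incubation was 25 °C for 30 min, followed by two ice-cold washes and scintillation counting. Values are means of replicates at 10^-4 and 10^-3 M.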

[2] = Half life by HPLC methods that permitted quantitative resolution of the decrease of TP-5 and the appearance of degradation products by absorbance, human heparinized serum; Not degraded; assay type: ADME
[3] = Half life by HPLC methods that permitted quantitative resolution of the decrease of TP-5 and the appearance of degradation products by absorbance, heparinized mouse serum; Not degraded; assay type: ADME
Method in brief: (§1)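 Mouse serum was prepared from whole blood with heparin sodium or EDTA as anticoagulant. Compounds were incubated for variable times, and incubation was ended by TFA to 10% (v/v) final, then 1 h at 0 °C and protein removal by centrifugation. Half-life came from HPLC absorbance following disappearance of parent and appearance of degradation products.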

CCRF-CEM [4] = test: Binding was measured using [3H]thymopentin was compared to the CEM cell binding assay.; assay type: functional, Homo sapiens; design: unit not given here
[5] = Half life by HPLC methods that permitted quantitative resolution of the decrease of TP-5 and the appearance of degradation products by absorbance in heparinized mouse serum; Not degraded; assay type: ADME; method in brief: as §1
[6] = Half life by HPLC methods that permitted quantitative resolution of the decrease of TP-5 and the appearance of degradation products by absorbance in human heparinized serum; Not degraded; assay type: ADME
[7] = Half life by HPLC methods that permitted quantitative resolution of the decrease of TP-5 and the appearance of degradation products by absorbance in EDTA-treated mouse serum; assay type: ADME, organism-based; method in brief: as §1
[8] = Half life by HPLC methods that permitted quantitative resolution of the decrease of TP-5 and the appearance of degradation products by absorbance in human heparinized serum; assay type: ADME
[9] = Half life by HPLC methods that permitted quantitative resolution of the decrease of TP-5 and the appearance of degradation products by absorbance in heparinized mouse serum; assay type: functional, cell-free; method in brief: as §1
[10] = Half life by HPLC methods that permitted quantitative resolution of the decrease of TP-5 and the appearance of degradation products by absorbance in heparinized mouse serum.; assay type: ADME; method in brief: as §1
[11] = Half life by HPLC methods that permitted quantitative resolution of the decrease of TP-5 and the appearance of degradation products by absorbance, human heparinized serum; assay type: ADME, cell-free
[12] = Half life by HPLC methods that permitted quantitative resolution of the decrease of TP-5 and the appearance of degradation products by absorbance, heparinized mouse serum.; assay type: ADME; method in brief: as §1

Structure (SMILES)	Efficacy (CCRF-CEM [1])	Binding (CCRF-CEM [4])	other results
CCCC[C@@H](C(=O)N[C@@H](CC(=O)O)C(=O)N[C@H](C(=O)C[C@H](C(=O)O)C(C)C)C(C)C)N(C)C(=O)[C@@H](N)CCCN=C(N)N	37	2356	T1/2 [2]: Not degraded; T1/2 [3]: Not degraded
CC(C)C[C@H](NC(=O)[C@@H](N)CCCN=C(N)N)C(=O)N[C@@H](CC(=O)O)C(=O)N[C@H](C(=O)C[C@H](Cc1ccccc1)C(=O)O)C(C)C	65	1851	–
CC(C)[C@H](NC(=O)[C@H](CC(=O)O)NC(=O)[C@H](C)NC(=O)[C@@H](N)CCCN=C(N)N)C(=O)C[C@H](Cc1ccccc1)C(=O)O	67	1780	–
CCCC[C@@H](C(=O)N[C@@H](CC(=O)O)C(=O)N[C@H](C(=O)C[C@H](Cc1ccccc1)C(=O)O)C(C)C)N(C)C(=O)[C@@H](N)CCCN=C(N)N	37	2356	T1/2 [5]: Not degraded; T1/2 [6]: Not degraded
CCCC[C@H](NC(=O)[C@@H](N)CCCN=C(N)N)C(=O)N[C@@H](CC(=O)O)C(=O)N[C@@H](C(C)C)C1CC(Cc2ccccc2)C(=O)O1 (stereo partly specified)	16	2771	–
CCCC[C@H](NC(=O)[C@@H](N)CCCN=C(N)N)C(=O)N[C@@H](CC(=O)O)C(=O)N[C@@H](C(C)C)C(O)C[C@H](Cc1ccccc1)C(=O)O (stereo partly specified)	35	2400	–
CC(C)[C@H](NC(=O)[C@H](CC(=O)O)NC(=O)[C@H](CCCCN)NC(=O)[C@@H](N)CCCN=C(N)N)C(=O)C[C@H](Cc1ccccc1)C(=O)O (stereo in doubt; 1a -A) [listing 1 of 2 here]	70	1735	half-life [7]: 4.9 min; half-life [8]: 2 min
CC(C)[C@H](NC(=O)[C@H](CC(=O)O)NC(=O)[C@H](CCCCN)NC(=O)[C@@H](N)CCCN=C(N)N)C(=O)C[C@H](Cc1ccccc1)C(=O)O (stereo in doubt; 1a -A) [listing 2 of 2 here]	–	–	T1/2 [9]: 2 min
CC(C)[C@H](NC(=O)[C@H](CC(=O)O)NC(=O)[C@H](CCCCN)NC(=O)[C@@H](N)CCCN=C(N)N)C(=O)C[C@H](Cc1ccccc1)C(=O)O (stereo in doubt; 1a-B)	73	1673	–
CC(C)[C@H](NC(=O)[C@H](CC(=O)O)NC(=O)[C@@H]1CCCN1C(=O)[C@@H](N)CCCN=C(N)N)C(=O)C[C@H](Cc1ccccc1)C(=O)O (stereo in doubt; 1b-A)	64	1843	half-life [10]: 4.5 min; half-life [7]: 17 min; half-life [8]: 6 min
CC(C)[C@H](NC(=O)[C@H](CC(=O)O)NC(=O)[C@@H]1CCCN1C(=O)[C@@H](N)CCCN=C(N)N)C(=O)C[C@H](Cc1ccccc1)C(=O)O (stereo in doubt; 1b-B)	56	2000	–
CCCC[C@H](NC(=O)[C@@H](N)CCCN=C(N)N)C(=O)N[C@@H](CC(=O)O)C(=O)N[C@H](C(=O)C[C@H](Cc1ccccc1)C(=O)O)C(C)C (stereo in doubt; 1c-A)	95	1254	half-life [10]: 5.5 min; half-life [7]: 21.1 min; half-life [8]: 1.9 min
CCCC[C@H](NC(=O)[C@@H](N)CCCN=C(N)N)C(=O)N[C@@H](CC(=O)O)C(=O)N[C@H](C(=O)C[C@H](Cc1ccccc1)C(=O)O)C(C)C (stereo in doubt; 1c-B)	84	1453	–
CC(C)[C@H](NC(=O)[C@H](CC(=O)O)NC(=O)[C@H](CCCCN)NC(=O)[C@@H](N)CCCN=C(N)N)C(=O)C[C@H](Cc1ccccc1)C(=O)O (stereo in doubt; 1f-A)	54	2044	–
CCCC[C@H](NC(=O)[C@@H](N)CCCN=C(N)N)C(=O)N[C@@H](CC(=O)O)C(=O)N[C@@H](C)C(=O)C[C@H](Cc1ccccc1)C(=O)O (stereo in doubt; 1g-A)	73	1677	half-life [7]: 20 min
CCCC[C@H](NC(=O)[C@@H](N)CCCN=C(N)N)C(=O)N[C@@H](CC(=O)O)C(=O)N[C@@H](C)C(=O)C[C@H](Cc1ccccc1)C(=O)O (stereo in doubt; 1g-B)	71	1715	–
CCCC[C@H](NC(=O)[C@@H](N)CCCN=C(N)N)C(=O)N[C@@H](CC(=O)O)C(=O)N[C@H](C(=O)C[C@H](C(=O)O)C(C)C)C(C)C (stereo in doubt; 1h-A)	77	1600	half-life [11]: 2.4 min; T1/2 [12]: 1.2 min
CCCC[C@H](NC(=O)[C@@H](N)CCCN=C(N)N)C(=O)N[C@@H](CC(=O)O)C(=O)N[C@H](C(=O)C[C@H](C(=O)O)C(C)C)C(C)C (stereo in doubt; 1h-B)	71	1713	T1/2 [12]: 2.6 min
